The values below come from paper PMC7380323 (ACS chemical neuroscience, 2020).

Data set [1] relates to HMC3 human microglia cells. The data set is classed as cell-based. Conditions: −80 mV.
Data set [2] concerns immortalized mouse microglia cells. The data set is described as follows: Automated patch clamp, GABA current response in immortalized mouse microglia. The data set is classed as cell-based.
The test system of data set [3] is Mouse microglia. It is filed as cell-based.
In data set [4] the test system is immortalized human microglia cells. The data set can be described thus: Automated patch clamp, GABA current response in immortalized human microglia. It is filed as cell-based.
For data set [5], the system named is Mouse microglia. The data set can be described thus: Cell viability. The data set is classed as cell-based. The following applies: for Cell viability (%) Mouse microglia 50 μM: CellTiter-Glo.
For data set [6], the system named is RAW macrophages. The data set is described as follows: Inhibition of NO production. The data set is classed as cell-based, mouse. Conditions: 24 h, IFNγ/LPS activated, 1 μM GABA. The procedure, abridged: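 RAW264.7 murine macrophages were grown in DMEM/high glucose with 10% heat-inactivated FBS, penicillin/streptomycin and Normocin at 37°C and 5% CO2, and passaged by scraping. […] After about 24 h at 37°C, nitrite in the supernatant was measured by Griess assay (absorbance 530 nm).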

Data set [7] deals with RAW macrophages. The data set is described as follows: Cell viability. The data set is classed as cell-based, mouse. The following applies: CellTiter-Glo.
The test system of data set [8] is κ-opioid receptor. Conditions: cited from earlier work.
In data set [9] the test system is Swiss Webster mice. The data set can be described thus: Rotarod test. Conditions: 5 mg/kg. The data set is classed as in vivo, mouse.
The test system of data set [10] is Swiss Webster mice. The data set can be described thus: Formalin test. The data set is classed as in vivo, mouse. Conditions: 30 mg/kg orally. The procedure, abridged:
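Test compounds given orally four days before 2% formalin was injected into the right hind paw of Swiss Webster mice.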

Where two headings read alike, the source gives them in different places.

Consider `NCCCC(=O)O` [GABA, γ-aminobutyric acid], for which, in data set [1], the “maximum negative current response for 1 mM GABA” value is recorded as 746 pA. For the same compound, the “maximum current response for 1 mM GABA” value amounted to 1514 pA in [2] and 1245 pA in [4]. In addition, the “secreted NO levels of activated microglia” value in [3] (1 μM, Griess assay after 14 h) is on record as “no effect”.

On to `C#Cc1ccc2c(c1)C(c1ccccn1)=NCc1c(-c3cnco3)ncn1-2` [KRM-II-81], for which, in data set [5], the “Cell viability (%) Mouse microglia 50 μM” value stood at 100 ± 5%. The “Inhibition of NO production (%) Mouse microglia 50 μM” value in data set [3] was 0 ± 1%.

Consider `C#Cc1ccc2c(c1)C(c1ccccc1F)=N[C@H](C)c1c(C(=O)NC)ncn1-2` [MP-III-022], for which the “Inhibition of NO production (%) RAW macrophages 10 μM” value in data set [6] (10 μM) is 9 ± 5%. Further, the “Inhibition of NO production (%) RAW macrophages 50 μM” value in [6] (50 μM) worked out at 51 ± 7%. Further, the “Cell viability (%) Mouse microglia 50 μM” value in data set [5] is recorded as 86 ± 2%. Besides, in data set [3], the “Inhibition of NO production (%) Mouse microglia 10 μM” value worked out at 36 ± 6% and the “Inhibition of NO production (%) Mouse microglia 50 μM” value turned out to be 60 ± 12%. In addition, the “Cell viability (%) RAW macrophages 50 μM” value in data set [7] is given as 100 ± 11%.

Regarding `CN1CCc2cc3c(cc2[C@H]1[C@@H]1OC(=O)c2c1ccc1c2OCO1)OCO3` [bicuculline], in [3] (antagonist 100 μM, with GABA, 14 h), the “reversal of the NO effect of 50 μM MP-IV-010 by antagonist” value was “did not reverse”.

For `CNC1=Nc2ccc(Cl)cc2C(c2ccccc2)=[N+]([O-])C1` [chlordiazepoxide], the “affinity for the κ-opioid receptor (in words)” value (shortened to “affinity”) in data set [8] is recorded as “micromolar affinities”.

On to `C[C@@H]1C[C@H]2[C@@H]3CCC4=CC(=O)C=C[C@]4(C)[C@@]3(F)[C@@H](O)C[C@]2(C)[C@@]1(O)C(=O)CO` [dexamethasone], for which the “cytotoxicity / cell viability in the antagonist experiments (CellTiter-Glo)” value in data set [5] (activated mouse microglia, concentrations as in the NO experiments) is listed as “without cell toxicity”. Besides, the “NO production of activated microglia” value in [3] (100 nM, Griess assay after 14 h) is “reduced NO production”.

Regarding `CN1C(=O)CN=C(c2ccccc2)c2cc(Cl)ccc21` [diazepam], the “affinity” value in data set [8] was “micromolar affinities”. Also, the “sedation on the rotarod” value in [9] was “sedating”.

As to `CCOC(=O)c1ncn2c1CN(C)C(=O)c1cc(F)ccc1-2` [flumazenil], in data set [3], the “reversal of the NO effect of 50 μM MP-IV-010 by antagonist” value was “did not reverse”.

On to `CC(C(=O)O)c1cccc(C(=O)c2ccccc2)c1` (stereo not drawn) [ketoprofen], for which the “antinociceptive effect in the formalin test compared with GL-IV-03 10 mg/kg” value in data set [10] is recorded as “similar”.

For `Cc1ncc2n1-c1ccc(Cl)cc1C(c1ccccc1F)=NC2` [midazolam], the “affinity” value in data set [8] is reported as “micromolar affinities”.

As to `Oc1ccc2c3c1O[C@H]1c4[nH]c5c(c4C[C@@]4(O)[C@@H](C2)N(CC2CC2)CC[C@]314)C[C@@]1(O)[C@H]2Cc3ccc(O)c4c3[C@@]1(CCN2CC1CC1)[C@H]5O4` [norbinaltorphimine], the “reversal of the NO effect of 50 μM MP-IV-010 by antagonist” value in [3] (antagonist 30 μM, 14 h) was “reversed”.

With SM-21, the “reversal of the NO effect of 50 μM MP-IV-010 by antagonist” value in data set [3] (antagonist 30 μM, 14 h) is given as “no reversal”.

For the compound picrotoxin, the “reversal of the NO effect of 50 μM MP-IV-010 by antagonist” value in [3] (antagonist 50 μM, with GABA, 14 h) was “did not reverse”.
